# Measurements: ChEMBL document CHEMBL3763042, “Synthesis, biological evaluation and molecular modeling of a novel series of 7-azaindole based tri-heterocyclic compounds as potent CDK2/Cyclin E inhibitors” (Eur J Med Chem, 2016)
# What was measured:
# [1] = molecular target: T1, Cyclin-dependent kinase 2/cyclin E1 (Homo sapiens, UniProt P24941); assay: Inhibition of CDK2/Cyclin E (unknown origin); assay type: protein-complex assay
# MCF7 [2] = assay: Cytotoxicity against human MCF7 cells assessed as cell viability at 50 uM after 72 hrs by fluorescence microplate reader method; assay type: functional; settings: MCF7, 72 h, read-out: Activity
# [3] = molecular target: T1, Cyclin-dependent kinase 2/cyclin E1; assay: Inhibition of CDK2/Cyclin E (unknown origin) expressed in baculoviral infected insect Sf9 cells using histone H1 as substrate in presence of [gamma-33P]ATP
# K562 [4] = assay: Cytotoxicity against human K562 cells assessed as cell viability after 72 hrs by fluorescence microplate reader method; assay type: functional, cell-based; settings: K562, 72 h
# Procedure, shortened: (§1)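 Cells were exposed to three-fold compound dilutions in triplicate for 72 h. Viability was read after adding Calcein AM, as live-cell fluorescence at 485/538 nm (excitation/emission).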
# [5] = Cytotoxicity against human G361 cells assessed as cell viability at 50 uM after 72 hrs by fluorescence microplate reader method; assay type: functional; settings: G-361, 72 h, read-out: Activity
# G-361 = assay: Induction of apoptosis in human G361 cells assessed as activation of caspases-3/7 at 50 uM using Ac-DEVD-AMC as substrate after 6 hrs by fluorescence microplate reader method relative to control; assay type: functional
# Procedure, shortened: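 G361 cells were seeded at 20,000 cells/well overnight, then treated with compound for 24 h. A 3x caspase-3/7 buffer (HEPES pH 7.4, NaCl, KCl, MgCl2, EGTA, Nonidet P40, CHAPS, sucrose, DTT, PMSF) containing Ac-DEVD-AMC substrate was added, and plates were incubated at 37 °C. Fluorescence at 346/442 nm was read after 6 h and expressed relative to untreated control.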
# K562 [6] = assay: Cytotoxicity against human K562 cells assessed as cell viability at 50 uM after 72 hrs by fluorescence microplate reader method; assay type: functional; settings: K562, 72 h, read-out: Activity
# [7] = Cytotoxicity against human G361 cells assessed as cell viability after 72 hrs by fluorescence microplate reader method; assay type: functional, cell-based; settings: G-361, 72 h; procedure, shortened: as §1
# MCF7 [8] = assay: Cytotoxicity against human MCF7 cells assessed as cell viability after 72 hrs by fluorescence microplate reader method; assay type: functional, cell-based; settings: MCF7, 72 h; procedure, shortened: as §1
# [9] = molecular target: Cyclin-dependent kinase 1/cyclin B1 (Homo sapiens, UniProt P06493); assay: Inhibition of CDK1/Cyclin B (unknown origin) expressed in baculoviral infected insect Sf9 cells using histone H1 as substrate in presence of [gamma-33P]ATP; assay type: cell-based
# [10] = molecular target: Cyclin-dependent kinase 4/cyclin D1 (Homo sapiens, UniProt P11802); assay: Inhibition of CDK4/Cyclin D1 (unknown origin) using RPPTLSPIPHIPR peptide as substrate in presence of [gamma-33P]ATP; assay type: protein-complex assay
# [11] = molecular target: Cyclin-dependent kinase 5/CDK5 activator 1 (Homo sapiens, UniProt Q00535); assay: Inhibition of CDK5/p35NCK (unknown origin) using histone H1 as substrate in presence of [gamma-33P]ATP; assay type: protein-complex assay
# CDK7/Cyclin H/MNAT1 = CDK7/Cyclin H/MNAT1 (Homo sapiens, UniProt P50613); assay: Inhibition of CDK7/Cyclin H/MAT1 (unknown origin) using (YSPTSPS)2KK peptide as substrate in presence of [gamma-33P]ATP; assay type: protein-complex assay
# CDK7/Cyclin H/MNAT1, sequence (P51946 whole entry): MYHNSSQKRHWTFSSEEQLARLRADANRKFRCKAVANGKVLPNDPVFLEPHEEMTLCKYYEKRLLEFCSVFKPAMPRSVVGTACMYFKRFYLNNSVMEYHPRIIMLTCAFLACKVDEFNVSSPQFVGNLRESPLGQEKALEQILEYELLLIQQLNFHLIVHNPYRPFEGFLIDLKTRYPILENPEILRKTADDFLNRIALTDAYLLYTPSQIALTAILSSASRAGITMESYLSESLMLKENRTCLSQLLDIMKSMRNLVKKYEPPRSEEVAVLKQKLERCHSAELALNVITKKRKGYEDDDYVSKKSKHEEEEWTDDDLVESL
# CDK7/Cyclin H/MNAT1, sequence (P50613 whole entry): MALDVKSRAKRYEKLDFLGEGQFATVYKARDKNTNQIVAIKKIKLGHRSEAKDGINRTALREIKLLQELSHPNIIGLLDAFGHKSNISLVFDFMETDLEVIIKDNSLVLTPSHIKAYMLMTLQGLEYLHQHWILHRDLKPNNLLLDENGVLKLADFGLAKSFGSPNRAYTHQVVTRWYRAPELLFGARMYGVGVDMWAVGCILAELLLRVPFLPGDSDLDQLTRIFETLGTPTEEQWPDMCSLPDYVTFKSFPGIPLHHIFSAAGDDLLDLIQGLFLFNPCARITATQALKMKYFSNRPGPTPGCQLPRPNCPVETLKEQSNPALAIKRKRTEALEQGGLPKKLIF
# CDK7/Cyclin H/MNAT1, sequence (P51948 whole entry, further chain): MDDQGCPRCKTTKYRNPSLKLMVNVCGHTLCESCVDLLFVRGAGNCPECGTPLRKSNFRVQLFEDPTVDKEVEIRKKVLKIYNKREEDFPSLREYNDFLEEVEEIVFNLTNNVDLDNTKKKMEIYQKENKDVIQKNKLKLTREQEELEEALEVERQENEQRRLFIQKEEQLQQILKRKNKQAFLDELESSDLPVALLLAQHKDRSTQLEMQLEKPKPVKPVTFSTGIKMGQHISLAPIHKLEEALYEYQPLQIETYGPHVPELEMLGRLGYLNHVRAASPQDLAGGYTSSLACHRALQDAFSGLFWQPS
# Cyclin-dependent kinase 4/cyclin D1, sequence (P11802 whole entry): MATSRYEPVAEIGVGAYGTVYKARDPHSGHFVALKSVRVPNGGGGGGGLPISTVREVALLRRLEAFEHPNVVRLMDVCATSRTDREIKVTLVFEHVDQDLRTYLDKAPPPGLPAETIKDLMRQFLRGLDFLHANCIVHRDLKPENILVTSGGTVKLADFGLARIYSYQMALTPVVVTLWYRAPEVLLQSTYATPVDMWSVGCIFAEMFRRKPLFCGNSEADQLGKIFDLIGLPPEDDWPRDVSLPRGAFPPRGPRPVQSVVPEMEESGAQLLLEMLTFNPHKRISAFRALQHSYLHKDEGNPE
# Cyclin-dependent kinase 4/cyclin D1, sequence (P24385 whole entry, further chain): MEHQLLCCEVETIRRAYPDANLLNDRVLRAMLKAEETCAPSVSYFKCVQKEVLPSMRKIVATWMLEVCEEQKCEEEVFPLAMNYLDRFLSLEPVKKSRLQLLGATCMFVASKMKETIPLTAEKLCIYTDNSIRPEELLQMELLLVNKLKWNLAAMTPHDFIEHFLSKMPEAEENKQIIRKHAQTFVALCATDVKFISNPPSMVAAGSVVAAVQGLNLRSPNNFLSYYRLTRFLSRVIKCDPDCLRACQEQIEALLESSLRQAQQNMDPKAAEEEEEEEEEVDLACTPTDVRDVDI
# Cyclin-dependent kinase 5/CDK5 activator 1, sequence (Q00535 whole entry): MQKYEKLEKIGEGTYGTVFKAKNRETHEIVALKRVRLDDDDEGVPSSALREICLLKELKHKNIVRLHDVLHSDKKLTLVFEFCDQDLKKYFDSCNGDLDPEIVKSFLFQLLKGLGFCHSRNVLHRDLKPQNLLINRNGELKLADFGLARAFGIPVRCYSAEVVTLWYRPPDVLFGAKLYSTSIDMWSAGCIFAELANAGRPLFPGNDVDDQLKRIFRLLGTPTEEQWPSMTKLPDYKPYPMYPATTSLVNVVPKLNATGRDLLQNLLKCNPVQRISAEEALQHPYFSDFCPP
# Cyclin-dependent kinase 5/CDK5 activator 1, sequence (Q15078 whole entry, further chain): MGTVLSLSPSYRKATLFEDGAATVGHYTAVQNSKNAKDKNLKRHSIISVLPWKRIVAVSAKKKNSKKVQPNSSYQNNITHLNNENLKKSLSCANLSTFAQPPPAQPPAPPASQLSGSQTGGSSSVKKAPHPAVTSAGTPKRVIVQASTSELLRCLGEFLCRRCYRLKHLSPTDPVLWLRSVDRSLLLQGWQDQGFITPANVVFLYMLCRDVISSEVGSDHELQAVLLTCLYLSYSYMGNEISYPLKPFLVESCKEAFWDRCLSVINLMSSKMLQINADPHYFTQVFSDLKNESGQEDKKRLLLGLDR
# Cyclin-dependent kinase 1/cyclin B1, sequence (P06493 whole entry): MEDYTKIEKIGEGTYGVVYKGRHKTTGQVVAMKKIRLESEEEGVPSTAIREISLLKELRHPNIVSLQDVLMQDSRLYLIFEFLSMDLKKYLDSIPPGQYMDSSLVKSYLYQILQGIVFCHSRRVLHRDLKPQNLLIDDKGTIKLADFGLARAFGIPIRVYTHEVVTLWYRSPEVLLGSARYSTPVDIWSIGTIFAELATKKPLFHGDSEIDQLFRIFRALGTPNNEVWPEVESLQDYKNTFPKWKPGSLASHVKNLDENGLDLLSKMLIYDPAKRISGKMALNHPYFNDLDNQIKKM
# Cyclin-dependent kinase 1/cyclin B1, sequence (P14635 whole entry, further chain): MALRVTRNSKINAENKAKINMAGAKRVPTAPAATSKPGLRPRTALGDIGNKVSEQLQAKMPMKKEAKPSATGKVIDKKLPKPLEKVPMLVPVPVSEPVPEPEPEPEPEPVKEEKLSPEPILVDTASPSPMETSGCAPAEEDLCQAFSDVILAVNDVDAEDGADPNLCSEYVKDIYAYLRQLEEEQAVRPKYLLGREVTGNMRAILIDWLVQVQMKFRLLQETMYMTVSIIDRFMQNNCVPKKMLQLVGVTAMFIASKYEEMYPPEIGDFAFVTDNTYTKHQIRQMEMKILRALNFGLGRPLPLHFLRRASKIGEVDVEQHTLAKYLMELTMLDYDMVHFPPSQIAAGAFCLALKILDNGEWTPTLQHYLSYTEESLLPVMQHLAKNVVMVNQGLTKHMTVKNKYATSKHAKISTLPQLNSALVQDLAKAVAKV
IC50 [1] [µM],IC50 [9] [µM],IC50 [10] [µM],IC50 [11] [µM],IC50 (CDK7/Cyclin H/MNAT1) [µM],Structure (SMILES),viability at 50 µM (MCF7 [2]) [%],IC50 ([3]; read-out: IC50) [µM],IC50 ([3]; read-out: pIC50 (converted)) [µM],IC50 (K562 [4]) [µM],viability at 50 µM [5] [%],fold change (FC) (G-361),viability at 50 µM (K562 [6]) [%],IC50 [7] [µM],IC50 (MCF7 [8]) [µM]
0.038,,,,,Nc1ccc(CC(=O)Nc2cccc3c2C(=O)c2c-3n[nH]c2-c2ccc(O)cc2)cc1,,,,,,,,,
,,,,,c1cnc2[nH]c(-c3cn(CCc4c[nH]c5ncccc45)nn3)cc2c1,63.2,30,31.6,> 50,59.1,4.5,67.2,> 50,58.5
,,,,,O=S(=O)(c1ccccc1)n1c(-c2cn(CCCc3c[nH]c4ncccc34)nn2)cc2cccnc21,84.1,18,20,> 25,86.8,1.8,89.2,> 50,> 25
,,,,,c1cnc2[nH]c(-c3cn(CCCc4c[nH]c5ncccc45)nn3)cc2c1,80.5,8.7,7.94,> 25,81.8,1.9,91.5,> 50,> 25
,,,,,O=S(=O)(c1ccccc1)n1cc(Cn2cc(-c3c[nH]c4ncccc34)nn2)c2cccnc21,78.7,25.8,25.1,> 25,86.1,7.5,73.3,> 50,> 25
10,,,,,Cc1nc2ccccn2c1-c1ccnc(NC(=O)Nc2ccccc2)n1,,,,,,,,,
,3.95,3.16,4.96,> 20,COc1ccccc1-c1cc(Nc2cccc(CS(N)(=O)=O)c2)ncn1,,,,,,,,,
,,,,,c1cnc2[nH]cc(CCCn3cc(-c4c[nH]c5ncccc45)nn3)c2c1,52,6.1,6.31,66.6,70,3.9,72.1,36.9,60.7
,,,,,c1cnc2[nH]c(-c3cnnn3CCc3c[nH]c4ncccc34)cc2c1,74.4,27.6,25.1,> 25,69.5,2,70,> 50,> 25
,,,,,O=C(Cn1cc(-c2c[nH]c3ncccc23)nn1)c1c[nH]c2ncccc12,83.5,29.3,31.6,> 25,84.1,2.2,88,> 50,> 25
1.02,,,,,Cc1nc(C)c(-c2ccnc(Nc3ccc(N4CCN(C)CC4)cc3)n2)s1,,,,,,,,,
,,,,,O=C(CCn1cc(-c2cc3cccnc3[nH]2)nn1)c1c[nH]c2ncccc12,41.2,3.6,3.98,> 25,62.4,1.2,75.8,> 50,> 25
,,,,,O=C(Cn1nncc1-c1cc2cccnc2[nH]1)c1c[nH]c2ncccc12,98,3,3.16,> 25,96.3,2.2,91.1,> 50,> 25
,,,,,O=C(CCn1cc(-c2c[nH]c3ncccc23)nn1)c1c[nH]c2ncccc12,63.5,17.8,20,44.3,61.3,4.5,65,> 50,64.7
,,,,,O=S(=O)(c1ccccc1)n1cc(Cn2cc(-c3cc4cccnc4[nH]3)nn2)c2cccnc21,72.6,> 25,25.1,> 25,76.4,1.6,90.2,> 50,> 25
,,,,,c1cnc2[nH]c(Cn3cc(-c4c[nH]c5ncccc45)nn3)cc2c1,84.5,18.4,20,> 50,88.6,2.1,81.9,> 50,47.4
0.0347,,,,,CC(C)[C@H](CO)Nc1nc(NCc2ccc(Cl)cc2)c2ncn(C(C)C)c2n1,,,,,,,,,

IC50 [1] [µM],IC50 [9] [µM],IC50 [10] [µM],IC50 [11] [µM],IC50 (CDK7/Cyclin H/MNAT1) [µM],Structure (SMILES),viability at 50 µM (MCF7 [2]) [%],IC50 ([3]; read-out: IC50) [µM],IC50 ([3]; read-out: pIC50 (converted)) [µM],IC50 (K562 [4]) [µM],viability at 50 µM [5] [%],fold change (FC) (G-361),viability at 50 µM (K562 [6]) [%],IC50 [7] [µM],IC50 (MCF7 [8]) [µM]
,,,,,CC[C@H](CO)Nc1nc(NCc2ccccc2)c2ncn(C(C)C)c2n1 [SELICICLIB],,,,30.9,,,,20.8,27.2
,,,,,O=S(=O)(c1ccccc1)n1c(-c2cn(CCc3c[nH]c4ncccc34)nn2)cc2cccnc21,76.2,> 25,25.1,> 25,71.1,2.1,82.7,> 50,> 25
0.0191,,,,,NC(=O)C(=O)NNC(=O)Nc1cccc2c1C(=O)c1c-2n[nH]c1-c1ccc(O)cc1,,,,,,,,,
,,,,,c1ccc(-c2cn(CCc3c[nH]c4ncccc34)nn2)cc1,65.6,> 50,100,> 50,43.3,3.1,65.7,33.6,> 50
0.00891,,,,,O=C(NNC(=O)c1ccccc1O)Nc1cccc2c1C(=O)c1c-2n[nH]c1-c1ccc(O)cc1,,,,,,,,,
,,,,,O=C(Cn1cc(-c2cc3cccnc3[nH]2)nn1)c1c[nH]c2ncccc12,84.9,9.2,10,> 25,82,1.7,91.4,> 50,> 25
,,,,,c1cnc2[nH]cc(CCn3cc(-c4c[nH]c5ncccc45)nn3)c2c1,71.4,7.2,7.94,39.5,53,1.2,58.6,44.2,87.1
,,,,,O=C(Cn1cc(-c2ccccc2)nn1)c1c[nH]c2ncccc12,82.8,> 50,100,> 25,86.8,1.5,95.9,> 50,> 25
,,,,,c1cnc2[nH]cc(CCCn3nncc3-c3c[nH]c4ncccc34)c2c1,59.9,2.7,2.51,> 25,26.5,4.2,63.4,33.4,> 25
,,,,,O=C(Cn1nncc1-c1c[nH]c2ncccc12)c1c[nH]c2ncccc12,75.2,1.1,1,> 25,63,2.9,76.6,> 50,> 25
2.88,,,,,Cn1ccc2ccc3c4[nH]c5cccc(Br)c5c4c4c(c3c21)C(=O)NC4=O,,,,,,,,,
,,,,,Cc1ccc(NC(=O)c2ccc(CN3CCN(C)CC3)cc2)cc1Nc1nccc(-c2cccnc2)n1 [IMATINIB],,,,0.73,,,,,> 10
,,,,,O=C(CCn1nncc1-c1c[nH]c2ncccc12)c1c[nH]c2ncccc12,77.5,13.4,12.6,> 25,78.7,3.3,73.8,> 50,> 25
,,,,,c1cnc2[nH]c(Cn3cc(-c4cc5cccnc5[nH]4)nn3)cc2c1,74.8,1.9,2,> 25,90.6,1.9,97.6,> 50,> 25
,,,,,c1cnc2[nH]cc(CCn3nncc3-c3c[nH]c4ncccc34)c2c1,58,9.1,10,> 25,65.7,1.9,59.2,> 50,> 25
,,,,,O=C(CCn1nncc1-c1cc2cccnc2[nH]1)c1c[nH]c2ncccc12,,36.1,31.6,> 25,62.7,,,> 50,> 25
